Screening data from PubChem.
A selection: hits, their analogues and other compounds. The true share with any hit is near 4%.
Statin myotox sup: protects C2C12 myotubes from simvastatin toxicity; ATP luminescence, 48 h; scaled: DMSO 0, geranylgeraniol control 100; actives 0.78% (n = 330,000); rescue of ATP level, % at 7.49 µM; AID 602340;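 active = mean ATP rescue above about 67%, or every replicate alone reaching that limit, limit read from the data, passing the limit was not always enough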;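 note: myotubes were challenged with 10 µM simvastatin during compound exposure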
SIRT5 block: inhibitors of human sirtuin-5 desuccinylase; Q9NXA8; Purified SirT5, succinyl-peptide AMC, trypsin-coupled fluorescence; inhibition, % at 15 µM; actives 1.1% (n = 330,000); AID 652115; in the data active = inhibition above about 15%
Target sequence (Q9NXA8 whole entry, looked up): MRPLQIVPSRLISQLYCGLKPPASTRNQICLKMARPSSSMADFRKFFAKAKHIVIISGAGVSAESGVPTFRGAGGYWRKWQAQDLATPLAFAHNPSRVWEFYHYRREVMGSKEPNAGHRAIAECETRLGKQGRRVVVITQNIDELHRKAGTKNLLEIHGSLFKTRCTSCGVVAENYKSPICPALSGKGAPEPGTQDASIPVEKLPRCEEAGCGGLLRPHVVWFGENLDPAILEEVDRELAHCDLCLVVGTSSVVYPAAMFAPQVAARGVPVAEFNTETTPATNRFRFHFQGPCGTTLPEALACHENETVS
E-selectin induc: E-selectin induction on HUVECs. P16581. HUVEC E-selectin immunofluorescence imaging; normalized: neutral wells 0, TNF-alpha wells 100. activation, % at 7.58 µM. actives 0.37% (n = 260,000). AID 686992;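 active = mean E-selectin-positive cell signal at least 10% of the positive control, reached in at least 60% of replicates, without over 20% cell loss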
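Material: HUVEC primary endothelial cells; Amount: 3,000 cells per well; Dosing: single concentration; Medium: EGM-2 growth medium on 0.1% gelatin-coated wells; Read-out basis: percent E-selectin-positive cells; Signal: immunofluorescence imaging; Control set: TNF-alpha, DMSO.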
FGF22 binding: FGF22 (human) thermal shift binding; Q9HCT0; recombinant FGF22 thermal shift, SYPRO orange fluorescence; percent of sucrose octasulfate shift, DMSO zero; activity (Tm shift, normalised), % at 9.99 µM; actives 1.5% (n = 340,000); AID 651658;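 active = mean Tm shift, scaled 0 neutral to 100 positive control, at about 1.3% or above, every replicate too, limit read from the data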
Target sequence (Q9HCT0 whole entry, looked up): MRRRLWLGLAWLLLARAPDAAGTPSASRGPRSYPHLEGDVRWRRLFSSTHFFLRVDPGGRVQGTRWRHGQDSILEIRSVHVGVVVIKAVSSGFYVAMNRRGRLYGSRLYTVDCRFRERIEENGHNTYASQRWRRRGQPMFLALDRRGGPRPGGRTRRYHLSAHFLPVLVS
Ecoli rRNA inh: inhibits bacterial ribosomal RNA function over humanized ribosomes; E. coli WT GFP vs humanized-ribosome RFP mutants, fluorescence, 24 h; hits give low values; DMSO median 0, no signal -100; GFP signal change (wild-type ribosome), % (concentration not given with the values); actives 1.6% (n = 350,000); AID 720706;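 active = significant combined selectivity score with lowered wild-type GFP, culture density cut under 30%, mutant RFP and density less affected; inactive = any of these conditions unmet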
FN deposit inh: fibronectin deposition inhibition; AH1F fibroblasts, Alexa488-fibronectin deposition fluorescence, overnight; inhibition, % at 12.6 µM; actives 0.086% (n = 350,000); AID 743247;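 active = mean inhibition across replicates of 30% or more, regardless of how many single replicates reach that level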;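 note: positive control wells lacked labelled fibronectin entirely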
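Assay system: AH1F fibroblasts assembling fluorescent fibronectin matrix; Amount: 10000 AH1F cells per well; Buffer or medium: DMEM, 2% serum; Probe or stimulus: Alexa488-fibronectin, 24 nM final in well; Doses: single compound dose, delivered by pin transfer; Incubation: 1 h adhesion, overnight exposure; Measured by: fluorescence 485/525 nm; Read-out: fibronectin deposition inhibition.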
Active calls of the source: *.

COc1ccccc1Cn1c(=S)[nH]c2ccccc2c1=O was read as Statin myotox sup -3, SIRT5 block -4, E-selectin induc 2, FGF22 binding 0, Ecoli rRNA inh -28* and FN deposit inh 9.
Screening CC(C)CC(NC(N)=O)C(=O)NCCc1ccc(Cl)cc1Cl (configuration not stated) returned SIRT5 block -6, FGF22 binding 44*, Ecoli rRNA inh 11 and FN deposit inh -1.
For c1csc(CNc2ncnc3ccc(-c4ccoc4)cc23)c1 the results were Statin myotox sup 2, FGF22 binding 0, Ecoli rRNA inh 10 and FN deposit inh -2.
Cc1ccc(-c2cc(C(=O)N/N=C/c3cccnc3)c3ccccc3n2)cc1C was read as Statin myotox sup 9, SIRT5 block 0, E-selectin induc 0, FGF22 binding 0, Ecoli rRNA inh 8 and FN deposit inh -13.
Cn1c(SCCOc2ccccc2F)nc2ccccc2c1=O was read as SIRT5 block -4, E-selectin induc -1, FGF22 binding 0, Ecoli rRNA inh -28* and FN deposit inh -12.
For CCCNC(=O)N[C@@H]1CC[C@@H](CCn2cc(C3CCCC3)nn2)O[C@@H]1CO the results were Statin myotox sup 5, SIRT5 block 0, E-selectin induc 0, FGF22 binding 0, Ecoli rRNA inh 3 and FN deposit inh -4.
Screening Cn1c(C(=O)N2CCCC(C(=O)N3CCN(C(=O)c4ccco4)CC3)C2)cc2sccc21 (configuration not stated) returned Statin myotox sup 1, E-selectin induc 1, FGF22 binding 0, Ecoli rRNA inh 0 and FN deposit inh -2.
For CS(=O)(=O)N(Cc1ccc(Cl)cc1)c1ccc(C(=O)NCC2CCCO2)cc1 (configuration not stated) the results were SIRT5 block -4, FGF22 binding 0, Ecoli rRNA inh 1 and FN deposit inh 3.
`CC(C)NC(=O)N(C)C[C@@H]1Oc2ccc(NC(=O)CCC(F)(F)F)cc2C(=O)N([C@@H](C)CO)C[C@H]1C` gave Statin myotox sup 3, SIRT5 block 1, E-selectin induc -4, FGF22 binding 0 and Ecoli rRNA inh 5.
For C[C@@H]1CN([C@H](C)CO)C(=O)c2cc(NS(=O)(=O)c3ccc(Cl)cc3)ccc2O[C@@H](C)CCCCO[C@@H]1CN(C)Cc1ccccc1 the results were SIRT5 block 21*, Ecoli rRNA inh -10 and FN deposit inh -13.
Screening Oc1ccc(-c2nc3cnccn3c2Nc2ccc3c(c2)OCCO3)cc1 returned Statin myotox sup 8, SIRT5 block 1, E-selectin induc 0, FGF22 binding 0, Ecoli rRNA inh -5 and FN deposit inh -4.
Screening O=C(NCC1CCCO1)C1CCCN1C(=O)NC1CCCCC1 (configuration not stated) returned Statin myotox sup -1, E-selectin induc -1 and FN deposit inh -1.
For CC(=O)C1=C(O)C(=O)N(CO)C1c1ccccc1F (configuration not stated) the results were SIRT5 block 0, FGF22 binding 0 and Ecoli rRNA inh 16.
For C[C@H](CO)N1C[C@H](C)[C@H](CN(C)S(C)(=O)=O)Oc2ccc(NC(=O)C3CCCCC3)cc2CC1=O the results were Statin myotox sup 22, SIRT5 block -2, E-selectin induc -6, FGF22 binding 0 and Ecoli rRNA inh 4.
Screening C[C@@H]1CN([C@@H](C)CO)C(=O)c2cc(C#Cc3ccncc3)cnc2O[C@@H]1CN(C)S(=O)(=O)c1ccccc1F returned Statin myotox sup 7, SIRT5 block -1, FGF22 binding 0 and Ecoli rRNA inh 1.
Screening Cc1ccc(CNC(=O)C23CN(Cc4ccccc4)CC2C(c2ccc([N+](=O)[O-])cc2)=NO3)cc1 (configuration not stated) returned Statin myotox sup 92*, SIRT5 block 1, E-selectin induc 0, FGF22 binding 0, Ecoli rRNA inh 11 and FN deposit inh -7.
For CC(C)=NNc1nc2c(c(=O)[nH]c(=O)n2C)n1CCc1ccccc1 the results were SIRT5 block 37*, FGF22 binding 0, Ecoli rRNA inh 8 and FN deposit inh -3.
`Cc1ccc2nc3c(c(C(=O)OCC(=O)NC4CCS(=O)(=O)C4)c2c1)CCCC3` (configuration not stated) gave FGF22 binding 43* and Ecoli rRNA inh -23.
Screening COc1cccc(N2CCN(C(=O)c3ccc4nc[nH]c4c3)CC2)c1 returned SIRT5 block -1, E-selectin induc 0, FGF22 binding 0 and Ecoli rRNA inh 3.
Screening CN(C(=O)CC1C(=O)NCCN1Cc1ccccc1C(F)(F)F)C1CCOCC1 (configuration not stated) returned Statin myotox sup -1, SIRT5 block 32*, E-selectin induc 0, FGF22 binding 0, Ecoli rRNA inh 10 and FN deposit inh 3.
COC(=O)CC1COc2ccccc2N1C(=O)c1ccc(Cl)cc1 (configuration not stated) was read as Statin myotox sup -6 and FN deposit inh 3.
`c1ccc(-c2csc(-n3cccn3)n2)cc1` gave SIRT5 block 2, FGF22 binding 43* and Ecoli rRNA inh 10.
`COc1ccc(S(=O)(=O)CC(=O)Nc2ccccc2Cl)cc1` gave Statin myotox sup -4, SIRT5 block -1, E-selectin induc 0, FGF22 binding 43*, Ecoli rRNA inh 4 and FN deposit inh -1.
For O=C(O)c1cccc(NC2=C(Cl)C(=O)c3ccccc3C2=O)c1 the results were SIRT5 block 112*, E-selectin induc 0, FGF22 binding 0, Ecoli rRNA inh -21 and FN deposit inh 11.
For CC1CCN(C(c2ccccc2)c2nnnn2C(C)(C)C)CC1 (configuration not stated) the results were Statin myotox sup 106*.
For CN1CCN(C(=O)CCCN2C(=O)/C(=C/c3ccc(Cl)cc3)SC2=S)CC1 the results were Statin myotox sup 11.
Screening O=C(c1ccc(Cl)cc1)N1CCCC(c2ccccc2)=N1 returned Statin myotox sup 80*.
Screening CCCNC(=O)Nc1ccc2c(c1)C(=O)N(C)C[C@H](OC)[C@@H](C)CN[C@@H](C)CO2 returned Statin myotox sup -5, SIRT5 block -9, E-selectin induc 1, FGF22 binding 0, Ecoli rRNA inh 4 and FN deposit inh -4.
CC(C)c1[nH]nc2c1C(C(C)C)C(C#N)=C(N)O2 (configuration not stated) was read as Statin myotox sup 72* and FN deposit inh -5.
